# In ChEMBL document CHEMBL3351772, “Xenortide Biosynthesis by Entomopathogenic Xenorhabdus nematophila” (J Nat Prod, 2014):
# Square brackets hold non-standard residues; d marks the D form. Peptide text beside a SMILES is read from it. * marks the point of attachment. NMeF = CN[C@@H](Cc1ccccc1)C(=O)O; NMeL = CN[C@@H](CC(C)C)C(=O)O; NHPhenethyl = c1ccc(CCN*)cc1; NMeV = CN[C@H](C(=O)O)C(C)C
# How the values were obtained:
# Leishmania donovani = assay: Antiparasitic activity against Leishmania donovani; assay type: functional, organism-based
# Outline: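 Leishmania donovani strain MHOM-ET-67/L82; assay run per an earlier published method.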
# L6 = assay: Cytotoxicity against rat L6 cells; assay type: cell-based
# Outline: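 Rat L6 skeletal myoblasts; cytotoxicity assay run per an earlier published method.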
# [1] = system: Trypanosoma brucei rhodesiense; assay: Antiparasitic activity against Trypanosoma brucei rhodesiense STIB900; assay type: functional, organism-based
# Plasmodium falciparum = assay: Antiparasitic activity against Plasmodium falciparum NF54; assay type: functional, organism-based
# Trypanosoma cruzi = assay: Antiparasitic activity against Trypanosoma cruzi Tulahuen C4; assay type: functional, organism-based
IC50 (Leishmania donovani),IC50 [1],IC50 (Plasmodium falciparum),IC50 (Trypanosoma cruzi),Compound,IC50 (L6)
111 µM,1.57 µM,0.76 µM,11.7 µM,CN[C@@H](CC(C)C)C(=O)N(C)[C@@H](Cc1ccccc1)C(=O)NCCc1c[nH]c2ccccc12 [XENORTIDE B],13.7 µM
25 µM,89.2 µM,> 126 µM,132 µM,CN[C@H](C(=O)N(C)[C@@H](Cc1ccccc1)C(=O)NCCc1ccccc1)C(C)C (H-[NMeV]-[NMeF]-NHPhenethyl),> 253 µM
124 µM,22.5 µM,19.2 µM,46.4 µM,CN[C@@H](CC(C)C)C(=O)N(C)[C@@H](Cc1ccccc1)C(=O)NCCc1ccccc1 [XENORTIDE A] (H-[NMeL]-[NMeF]-NHPhenethyl),116 µM
0.459 µM,–,–,–,CCCCCCCCCCCCCCCCOP(=O)([O-])OCC[N+](C)(C)C [MILTEFOSINE],–
17.3 µM,4.92 µM,7.66 µM,52.7 µM,CN[C@H](C(=O)N(C)[C@@H](Cc1ccccc1)C(=O)NCCc1c[nH]c2ccccc12)C(C)C,85.6 µM
